Laboratory results published in ChEMBL document CHEMBL1124389, “Spermexatin and spermexatol: new synthetic spermidine-based siderophore analogues” (1989).

How the values were obtained:
Format in all cases: functional
[1] = test system: Escherichia coli; experiment: Compound (50 mM) was tested for the ability to stimulate growth of Escherichia coli UT 2300 at 18 h
How it was run: (§1)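 Disk-diffusion growth-promotion assay on E. coli RW 193 (FepA+) or its FepA− derivative UT2300. Cells were seeded at 10⁴/mL into Luria agar containing the iron chelator EDDA. Siderophores were dissolved in ethanol at 50, 10, 1 or 0.2 mM, spotted onto sterile disks, and the ethanol was evaporated. Plates were incubated 18 h at 37 °C and scored for growth around the disks. A 10 mM FeCl₃ disk served as positive control.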

[2] = test system: Escherichia coli; experiment: Compound (1 mM) was tested for the ability to stimulate growth of Escherichia coli RW 193 at 18 h; how it was run: as §1
[3] = test system: Vibrio cholerae; experiment: Compound (1 mM) was tested for the ability to stimulate growth of Vibrio cholera 1510 at 18 h
[4] = test system: Vibrio cholerae; experiment: Compound (50 mM) was tested for the ability to stimulate growth of Vibrio cholera Lou 15 at 18 h
[5] = test system: Escherichia coli; experiment: Compound (10 mM) was tested for the ability to stimulate growth of Escherichia coli UT 2300 at 18 h; how it was run: as §1
[6] = test system: Vibrio cholerae; experiment: Compound (0.2 mM) was tested for the ability to stimulate growth of Vibrio cholera 1510 at 18 h
[7] = test system: Vibrio cholerae; experiment: Compound (10 mM) was tested for the ability to stimulate growth of Vibrio cholera 1510 at 18 h
[8] = test system: Escherichia coli; experiment: Compound (50 mM) was tested for the ability to stimulate growth of Escherichia coli RW 193 at 18 h; how it was run: as §1
[9] = test system: Escherichia coli; experiment: Compound (10 mM) was tested for the ability to stimulate growth of Escherichia coli RW 193 at 18 h; how it was run: as §1
[10] = test system: Escherichia coli; experiment: Compound (1 mM) was tested for the ability to stimulate growth of Escherichia coli UT 2300 at 18 h; how it was run: as §1
[11] = test system: Escherichia coli; experiment: Compound (0.2 mM) was tested for the ability to stimulate growth of Escherichia coli UT 2300 at 18 h; how it was run: as §1
[12] = test system: Vibrio cholerae; experiment: Compound (50 mM) was tested for the ability to stimulate growth of Vibrio cholera 1510 at 18 h
[13] = test system: Vibrio cholerae; experiment: Compound (1 mM) was tested for the ability to stimulate growth of Vibrio cholera Lou 15 at 42h
[14] = test system: Vibrio cholerae; experiment: Compound (10 mM) was tested for the ability to stimulate growth of Vibrio cholera Lou 15 at 42h
[15] = test system: Vibrio cholerae; experiment: Compound (0.2 mM) was tested for the ability to stimulate growth of Vibrio cholera Lou 15 at 42h
[16] = test system: Escherichia coli; experiment: Compound (0.2 mM) was tested for the ability to stimulate growth of Escherichia coli RW 193 at 18 h; how it was run: as §1
[17] = test system: Vibrio cholerae; experiment: Compound (0.2 mM) was tested for the ability to stimulate growth of Vibrio cholera Lou 15 at 18 h
[18] = test system: Vibrio cholerae; experiment: Compound (10 mM) was tested for the ability to stimulate growth of Vibrio cholera Lou 15 at 18 h
[19] = test system: Vibrio cholerae; experiment: Compound (1 mM) was tested for the ability to stimulate growth of Vibrio cholera Lou 15 at 18 h

Row | Compound | Growth zone [1] [mm] | Growth zone [2] [mm] | Growth zone [3] [mm] | Growth zone [4] [mm] | Growth zone [5] [mm] | Growth zone [6] [mm] | Growth zone [7] [mm] | Growth zone [8] [mm] | Growth zone [9] [mm] | Growth zone [10] [mm] | Growth zone [11] [mm] | Growth zone [12] [mm] | Growth zone [13] [mm] | Growth zone [14] [mm] | Growth zone [15] [mm] | Growth zone [16] [mm] | Growth zone [17] [mm] | Growth zone [18] [mm] | Growth zone [19] [mm]
1 | CN(O)C(=O)CCC(=O)N(CCCCNC(=O)c1cccc(O)c1O)CCCNC(=O)c1cccc(O)c1O [SPERMEXATOL] | 0 | 0 | 0 | 36 | 0 | 0 | 0 | 21 | 12 | 0 | 0 | 28 | 0 | 0 | 0 | 0 | – | – | –
2 | CC1OC(c2cccc(O)c2O)=NC1C(=O)NCCCN(CCCNC(=O)c1cccc(O)c1O)C(=O)C1N=C(c2cccc(O)c2O)OC1C (centres undefined) [VIBRIOBACTIN] | 0 | 0 | 0 | – | 0 | 0 | 0 | 0 | 0 | 0 | 0 | 0 | – | – | – | 0 | 32 | 32 | 32
3 | CN(O)C(=O)CCCC(=O)NCCCCN(CCCNC(=O)CCCC(=O)N(C)O)C(=O)CCCC(=O)N(C)O | 16 | 0 | 0 | 12 | 10 | 0 | 0 | 18 | 10 | 0 | 0 | 12 | 0 | 0 | 0 | 0 | – | – | –
4 | CN(O)C(=O)CCC(=O)NCCCCN(CCCNC(=O)CCC(=O)N(C)O)C(=O)CCC(=O)N(C)O | 12 | 0 | 0 | 19 | 0 | 0 | 0 | 12 | 0 | 0 | 0 | 0 | – | – | – | 0 | 16 | 17 | 17
5 | O=C(N[C@H]1COC(=O)[C@@H](NC(=O)c2cccc(O)c2O)COC(=O)[C@@H](NC(=O)c2cccc(O)c2O)COC1=O)c1cccc(O)c1O [ENTEROBACTIN] | – | 40 | 0 | – | 0 | 0 | 0 | – | – | 0 | 0 | – | – | – | – | 28 | 0 | 28 | 22
